Experiments:
[1] = Metabolic stability in human liver microsomes assessed as parent compound remaining after 10 mins; type: ADME, microsome; details: read-out: Stability
Procedure, shortened: (§1)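 Compound at 3 μM was incubated with human or rat liver microsomes, and the percentage of parent compound remaining was measured after 10 min.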

MT2 = test: Cytotoxicity against human MT2 cells assessed as decrease in cell viability after 3 days […]; type: functional; details: MT2, 72 h
[2] = Metabolic stability in rat liver microsomes assessed as parent compound remaining after 10 mins; type: ADME, microsome; details: read-out: Stability; procedure, shortened: as §1
[3] = tested on: Human immunodeficiency virus 1; test: Antiviral activity against ENV pseudotyped CCR5-tropic HIV1 […] infected in human HeLa67 cells after 3 days by luciferase reporter gene assay; type: functional, organism-based; details: Human immunodeficiency virus 1, HeLa67, 72 h
Procedure, shortened: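 Single-cycle infection with env-deleted, luciferase-reporter HIV-1 pseudotyped with the JRFL (CCR5) envelope, supplied by transfection; viral titers normalized by luminescence without compound. HeLa 67 cells were infected in the presence of compounds given as 3-fold serial dilutions made from 30 mM DMSO stocks.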

[4] = Permeability in human Caco2 cells; type: ADME, cell-based; details: Caco-2, read-out: permeability
[5] = Half life in human liver microsomes; type: ADME, microsome

Row | Compound | remaining at 10 min [1] [%] | remaining at 10 min [2] [%] | EC50 [3] [nM] | Papp [4] [×10⁻⁶ cm/s] | half-life [5] [min] | CC50 (MT2) [nM]
1 | CCN(CC)CCNc1ncn(-c2ncc(OC)c3c(C(=O)C(=O)N4CCN(C(=O)c5ccccc5)CC4)c[nH]c23)n1 | 87 | 100 | 1.04 | < 1.5 |  | > 300000
2 | COc1cnc(-n2ncnc2C)c2[nH]cc(C(=O)C(=O)N3CCN(C(=O)c4ccccc4)CC3)c12 | 99 | 95 | 4.07 | 9.6 |  | > 300000
3 | COc1cnc(-c2ccnnc2)c2[nH]cc(C(=O)C(=O)N3CCN(C(=O)c4ccccc4)CC3)c12 |  |  | 0.19 | < 1.5 | 48 | 14000
4 | COc1cnc(-n2nccc2C)c2[nH]cc(C(=O)C(=O)N3CCN(C(=O)c4ccccc4)CC3)c12 | 94 | 100 | 1.43 | 21.6 |  | > 300000
5 | COc1cnc(-n2ccc(CN(C)C)n2)c2[nH]cc(C(=O)C(=O)N3CCN(C(=O)c4ccccc4)CC3)c12 | 100 | 100 | 0.27 | 1.5 to 4.1 |  | > 150000
6 | COc1cnc(-n2cnc(C(=O)N(C)C)n2)c2[nH]cc(C(=O)C(=O)N3CCN(C(=O)c4ccccc4)CC3)c12 |  |  | 0.1 |  |  | > 300000
7 | COc1cnc(-c2cc[nH]n2)c2[nH]cc(C(=O)C(=O)N3CCN(C(=O)c4ccccc4)CC3)c12 |  |  | 0.26 | < 1 | 47 | 3000
8 | COc1cnc(-c2ccncn2)c2[nH]cc(C(=O)C(=O)N3CCN(C(=O)c4ccccc4)CC3)c12 |  |  | 0.11 | 37.8 | 15 | 285000 to 300000
9 | COc1cnc(-c2cccnn2)c2[nH]cc(C(=O)C(=O)N3CCN(C(=O)c4ccccc4)CC3)c12 |  |  | 0.17 | 2.4 | 29 | > 300000
10 | COc1cnc(-c2cccs2)c2[nH]cc(C(=O)C(=O)N3CCN(C(=O)c4ccccc4)CC3)c12 |  |  | 0.12 | 6.6 | 18 | 36000
11 | CCOc1ncc(-c2ncc(OC)c3c(C(=O)C(=O)N4CCN(C(=O)c5ccccc5)CC4)c[nH]c23)s1 |  |  | 0.1 |  | 17 | > 300000
12 | COc1cnc(-n2ccc(N)n2)c2[nH]cc(C(=O)C(=O)N3CCN(C(=O)c4ccccc4)[C@H](C)C3)c12 | 92 | 91 | 0.16 |  |  | > 300000
13 | COc1cnc(-n2cc(C)cn2)c2[nH]cc(C(=O)C(=O)N3CCN(C(=O)c4ccccc4)CC3)c12 |  |  |  |  |  | 243000
14 | COc1cnc(-c2cn(C)c(=O)cn2)c2[nH]cc(C(=O)C(=O)N3CCN(C(=O)c4ccccc4)CC3)c12 |  |  | 0.26 |  |  | > 150000
15 | CCCS(=O)(=O)c1ncn(-c2ncc(OC)c3c(C(=O)C(=O)N4CCN(C(=O)c5ccccc5)CC4)c[nH]c23)n1 |  |  | 0.78 |  |  | 207000
16 | COc1cccc(-c2ncc(OC)c3c(C(=O)C(=O)N4CCN(C(=O)c5ccccc5)CC4)c[nH]c23)n1 |  |  | 0.91 |  | 8 | 64000

Row | Compound | remaining at 10 min [1] [%] | remaining at 10 min [2] [%] | EC50 [3] [nM] | Papp [4] [×10⁻⁶ cm/s] | half-life [5] [min] | CC50 (MT2) [nM]
17 | COc1cnc(-n2cnc(C(=O)N3CCN(C)CC3)n2)c2[nH]cc(C(=O)C(=O)N3CCN(C(=O)c4ccccc4)CC3)c12 |  |  | 6.54 |  |  | > 150000
18 | COc1cnc(-c2ccncc2)c2[nH]cc(C(=O)C(=O)N3CCN(C(=O)c4ccccc4)CC3)c12 |  |  | 0.33 |  |  | 6000
19 | COc1cnc(-c2ncco2)c2[nH]cc(C(=O)C(=O)N3CCN(C(=O)c4ccccc4)CC3)c12 |  |  | 0.37 | 7.2 | 37 | 15000
20 | CNC(=O)c1ncn(-c2ncc(OC)c3c(C(=O)C(=O)N4CCN(C(=O)c5ccccc5)CC4)c[nH]c23)n1 |  |  | 0.1 |  |  | > 300000
21 | COc1cnc(-c2ccsc2)c2[nH]cc(C(=O)C(=O)N3CCN(C(=O)c4ccccc4)CC3)c12 |  |  | 0.13 | 3.9 | 13 | 43000
22 | COc1cnc(-c2cccc(C)n2)c2[nH]cc(C(=O)C(=O)N3CCN(C(=O)c4ccccc4)CC3)c12 |  |  | 0.59 | 13.4 | 12 | 30000
23 | COc1cnc(-n2cnc(N3CCN(C)CC3)n2)c2[nH]cc(C(=O)C(=O)N3CCN(C(=O)c4ccccc4)CC3)c12 |  |  | 0.14 |  |  | > 300000
24 | COc1ncn(-c2ncc(OC)c3c(C(=O)C(=O)N4CCN(C(=O)c5ccccc5)CC4)c[nH]c23)n1 |  |  | 0.13 |  |  | 285000
25 | COc1cnc(-c2ccccn2)c2[nH]cc(C(=O)C(=O)N3CCN(C(=O)c4ccccc4)CC3)c12 |  |  | 0.13 | 13.4 | 15 | 4000
26 | COc1cnc(-c2cscn2)c2[nH]cc(C(=O)C(=O)N3CCN(C(=O)c4ccccc4)CC3)c12 |  |  | 0.11 | 21.7 | 39 | 
27 | COc1cnc(-c2cnccn2)c2[nH]cc(C(=O)C(=O)N3CCN(C(=O)c4ccccn4)[C@@H](C)C3)c12 |  |  | 1.04 |  |  | 267000 to 300000
28 | COc1cnc(-c2ncccn2)c2[nH]cc(C(=O)C(=O)N3CCN(C(=O)c4ccccc4)CC3)c12 |  |  | 1.28 | 10.6 | 32 | > 300000
29 | COc1cnc(-n2cnc(C)n2)c2[nH]cc(C(=O)C(=O)N3CCN(C(=O)c4ccccc4)[C@@H](C)C3)c12 |  | 95 | 0.52 |  |  | > 300000
30 | COc1cnc(-c2ccoc2)c2[nH]cc(C(=O)C(=O)N3CCN(C(=O)c4ccccc4)CC3)c12 |  |  | 0.11 | 4.6 | 29 | 146000
31 | COc1cnc(-n2ccc(CN(C)C)n2)c2[nH]cc(C(=O)C(=O)N3CCN(C(=O)c4ccccc4)[C@H](C)C3)c12 |  |  | 19.8 |  |  | > 300000

The next lines start with results.

Row | remaining at 10 min [1] [%] | remaining at 10 min [2] [%] | EC50 [3] [nM] | Papp [4] [×10⁻⁶ cm/s] | half-life [5] [min] | Compound | CC50 (MT2) [nM]
32 | 95 | 95 | 0.08 | 21.9 |  | COc1cnc(-n2cncn2)c2[nH]cc(C(=O)C(=O)N3CCN(C(=O)c4ccccc4)[C@H](C)C3)c12 | > 300000
33 |  |  | 0.06 |  | 26 | COc1cnc(-c2cnc(N)s2)c2[nH]cc(C(=O)C(=O)N3CCN(C(=O)c4ccccc4)CC3)c12 | > 250000
34 | 68 | 85 | 0.07 |  |  | COc1cnc(-n2nccc2N)c2[nH]cc(C(=O)C(=O)N3CCN(C(=O)c4ccccc4)[C@H](C)C3)c12 | > 300000
35 |  |  | 0.09 | < 1.5 | 41 | COc1cnc(-c2cccnc2)c2[nH]cc(C(=O)C(=O)N3CCN(C(=O)c4ccccc4)CC3)c12 | 10000
36 |  |  | 0.02 |  | 21 | CNc1cnc(-c2ncc(OC)c3c(C(=O)C(=O)N4CCN(C(=O)c5ccccc5)CC4)c[nH]c23)cn1 | > 95000
37 | 77 | 83 | 0.03 | 19.5 |  | COc1cnc(-n2cc(F)cn2)c2[nH]cc(C(=O)C(=O)N3CCN(C(=O)c4ccccc4)CC3)c12 | 75000
38 | 68 | 91 | 0.03 | < 1.5 |  | COc1cnc(-n2cnc(SC)n2)c2[nH]cc(C(=O)C(=O)N3CCN(C(=O)c4ccccc4)CC3)c12 | > 300000
39 |  |  | 0.09 | 6.6 | 13 | COc1cnc(-c2cccc(N)n2)c2[nH]cc(C(=O)C(=O)N3CCN(C(=O)c4ccccc4)CC3)c12 | 122000
40 |  |  | 0.03 | 14.1 | 7 | CCc1ncc(-c2ncc(OC)c3c(C(=O)C(=O)N4CCN(C(=O)c5ccccc5)CC4)c[nH]c23)s1 | 120000
41 |  |  | 0.04 | 3.3 | 68 | COc1cnc(-c2cnc(N)cn2)c2[nH]cc(C(=O)C(=O)N3CCN(C(=O)c4ccccc4)CC3)c12 | 20000
42 |  |  | 0.04 | 17 | 19 | COc1cnc(-c2cnccn2)c2[nH]cc(C(=O)C(=O)N3CCN(C(=O)c4ccccc4)CC3)c12 | 3460
43 |  |  | 0.06 | 1.5 to 2.2 | 21 | COc1cnc(-c2cncc(N)n2)c2[nH]cc(C(=O)C(=O)N3CCN(C(=O)c4ccccc4)CC3)c12 | 14000
44 |  |  | 0.015 |  |  | CCCSc1ncn(-c2ncc(OC)c3c(C(=O)C(=O)N4CCN(C(=O)c5ccccc5)CC4)c[nH]c23)n1 | 7000
45 |  |  | 0.02 | 8.6 | 19 | COc1cnc(-c2ccco2)c2[nH]cc(C(=O)C(=O)N3CCN(C(=O)c4ccccc4)CC3)c12 | 281000 to 300000
46 |  |  | 0.02 |  |  | COc1cnc(-n2ccc(-c3cccc(-c4nn[nH]n4)c3)n2)c2[nH]cc(C(=O)C(=O)N3CCN(C(=O)c4ccccc4)CC3)c12 | 128000
47 |  |  | 0.04 | < 1.5 | > 100 | COc1cnc(-c2cnc(O)cn2)c2[nH]cc(C(=O)C(=O)N3CCN(C(=O)c4ccccc4)CC3)c12 | > 300000
48 |  |  | 0.03 | 1.5 | 19 | COc1cnc(-c2cncs2)c2[nH]cc(C(=O)C(=O)N3CCN(C(=O)c4ccccc4)CC3)c12 | 297000 to 300000
49 |  |  | 0.02 | < 1.5 | 17 | COc1cnc(-c2nccs2)c2[nH]cc(C(=O)C(=O)N3CCN(C(=O)c4ccccc4)CC3)c12 | > 150000
50 |  |  | 0.03 |  |  | COc1cnc(-n2ccc(-c3ccc(-c4nn[nH]n4)cc3)n2)c2[nH]cc(C(=O)C(=O)N3CCN(C(=O)c4ccccc4)CC3)c12 | > 300000

Reference: ChEMBL document CHEMBL4130629 (J Med Chem, 2018)
